Measured values published in ChEMBL document CHEMBL4402601, “Discovery of a Silicon-Containing Pan-Genotype Hepatitis C Virus NS5A Inhibitor” (J Med Chem, 2020).

Key:
Hepatitis C virus [1] = test: Antiviral activity against Hepatitis C virus subtype 1a H77 subgenomic replicon expressing NS5A infected in human HuH7 cells assessed as reduction in viral replication incubated for 3 days by luciferase reporter gene assay; type: functional, organism-based, Hepacivirus hominis; conditions: subtype 1a H77, Huh-7, 72 h
Summary of the method: (§1)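 HCV replicon cell assay; inhibition of replication read as decrease in luciferase signal. Percent inhibition computed at each compound concentration; EC50 (pM) from nonlinear regression fit to a 4-parameter logistic equation. Values are means of triplicate wells, with each experiment run at least twice.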

Hepatitis C virus [2] = test: Antiviral activity against Hepatitis C virus subtype 1b Con1 subgenomic replicon expressing NS5A infected in human HuH7 cells assessed as reduction in viral replication incubated for 3 days by luciferase reporter gene assay; type: functional, organism-based, Hepacivirus hominis; conditions: subtype 1b Con1, Huh-7, 72 h; summary of the method: as §1
Hepatitis C virus [3] = test: Antiviral activity against Hepatitis C virus subtype 3a subgenomic replicon expressing NS5A infected in human HuH7 cells assessed as reduction in viral replication incubated for 3 days by luciferase reporter gene assay; type: functional, organism-based, Hepacivirus hominis; conditions: Huh-7, 72 h; summary of the method: as §1
Hepatitis C virus [4] = test: Antiviral activity against Hepatitis C virus subtype 6a subgenomic replicon expressing NS5A infected in human HuH7 cells assessed as reduction in viral replication incubated for 3 days by luciferase reporter gene assay; type: functional, organism-based, Hepacivirus hominis; conditions: Huh-7, 72 h; summary of the method: as §1
Hepatitis C virus [5] = test: Potency index, ratio of EC50 of to EC50 of compound for antiviral activity against Hepatitis C virus subtype 6a subgenomic replicon expressing NS5A infected in human HuH7 cells assessed as reduction in viral replication incubated for 3 days by luciferase reporter gene assay; type: functional, Hepacivirus hominis
[6] = Drug distribution in mouse plasma at 10 mg/kg, po incubated for 0.5 hrs by UPLC-MS/MS analysis; type: ADME, organism-based
Summary of the method: (§2)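 Oral dosing in mice and rats; compound measured in plasma and liver by UPLC-MS/MS at each time point, n = 3 (mean ± SD). LPR is mean liver concentration divided by mean plasma concentration.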

[7] = Drug distribution in mouse plasma at 10 mg/kg, po incubated for 3 hrs by UPLC-MS/MS analysis; type: ADME, organism-based; summary of the method: as §2
[8] = Drug distribution in mouse plasma at 10 mg/kg, po incubated for 24 hrs by UPLC-MS/MS analysis; type: ADME, organism-based; summary of the method: as §2
[9] = Drug distribution in rat plasma at 10 mg/kg, po incubated for 0.5 hrs by UPLC-MS/MS analysis; type: ADME, organism-based; summary of the method: as §2
[10] = Drug distribution in rat plasma at 10 mg/kg, po incubated for 3 hrs by UPLC-MS/MS analysis; type: ADME, organism-based; summary of the method: as §2
[11] = Drug distribution in rat plasma at 10 mg/kg, po incubated for 8 hrs by UPLC-MS/MS analysis; type: ADME, organism-based; summary of the method: as §2
[12] = Drug distribution in mouse liver at 10 mg/kg, po incubated for 0.5 hrs by UPLC-MS/MS analysis; type: ADME, organism-based; conditions: read-out: Drug uptake; summary of the method: as §2
[13] = Drug distribution in mouse liver at 10 mg/kg, po incubated for 3 hrs by UPLC-MS/MS analysis; type: ADME, organism-based; conditions: read-out: Drug uptake; summary of the method: as §2
[14] = Drug distribution in mouse liver at 10 mg/kg, po incubated for 24 hrs by UPLC-MS/MS analysis; type: ADME, organism-based; conditions: read-out: Drug uptake; summary of the method: as §2
[15] = Drug distribution in rat liver at 10 mg/kg, po incubated for 0.5 hrs by UPLC-MS/MS analysis; type: ADME, organism-based; conditions: read-out: Drug uptake; summary of the method: as §2
[16] = Drug distribution in rat liver at 10 mg/kg, po incubated for 3 hrs by UPLC-MS/MS analysis; type: ADME, organism-based; conditions: read-out: Drug uptake; summary of the method: as §2
[17] = Drug distribution in rat liver at 10 mg/kg, po incubated for 8 hrs by UPLC-MS/MS analysis; type: ADME, organism-based; conditions: read-out: Drug uptake; summary of the method: as §2
[18] = Ratio of drug distribution in mouse liver to drug distribution in mouse plasma measured after 0.5 hrs by UPLC-MS/MS analysis; type: ADME, cell-free; summary of the method: as §2
[19] = Ratio of drug distribution in mouse liver to drug distribution in mouse plasma measured after 3 hrs by UPLC-MS/MS analysis; type: ADME, cell-free; summary of the method: as §2
[20] = Ratio of drug distribution in mouse liver to drug distribution in mouse plasma measured after 24 hrs by UPLC-MS/MS analysis; type: ADME, cell-free; summary of the method: as §2
[21] = Ratio of drug distribution in rat liver to drug distribution in rat plasma measured after 0.5 hrs by UPLC-MS/MS analysis; type: ADME, cell-free; summary of the method: as §2
[22] = Ratio of drug distribution in rat liver to drug distribution in rat plasma measured after 3 hrs by UPLC-MS/MS analysis; type: ADME, cell-free; summary of the method: as §2
[23] = Ratio of drug distribution in rat liver to drug distribution in rat plasma measured after 8 hrs by UPLC-MS/MS analysis; type: ADME, cell-free; summary of the method: as §2
[24] = Metabolic stability in mouse liver microsomes assessed as compound remaining at 1 uM incubated for 60 mins by UPLC-MS/MS analysis; type: ADME, Microsome; conditions: read-out: Stability
Summary of the method: (§3)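 Pooled mouse, rat or human liver microsomes (0.5 mg/mL) with 1 μM compound, 1 mM NADPH, 5 mM MgCl₂ and 100 mM potassium phosphate pH 7.4. Pre-incubated 5 min at 37 °C, started with NADPH, then run 60 min at 37 °C. Quenched with ice-cold acetonitrile containing internal standard; parent remaining measured by UPLC-MS/MS.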

[25] = Metabolic stability in rat liver microsomes assessed as compound remaining at 1 uM incubated for 60 mins by UPLC-MS/MS analysis; type: ADME, Microsome; conditions: read-out: Stability; summary of the method: as §3
[26] = Metabolic stability in human liver microsomes assessed as compound remaining at 1 uM incubated for 60 mins by UPLC-MS/MS analysis; type: ADME, Microsome; conditions: read-out: Stability; summary of the method: as §3

EC50 (Hepatitis C virus [1]) | EC50 (Hepatitis C virus [2]) | EC50 (Hepatitis C virus [3]) | EC50 (Hepatitis C virus [4]) | Compound | further results
11 pM | 2.8 pM | 5.8 pM | 817 pM | CC[Si](CC)(CC)c1ccc(N2[C@H](c3ccc(NC(=O)[C@@H]4CCCN4C(=O)[C@@H](NC(=O)OC)C(C)C)cc3)CC[C@H]2c2ccc(NC(=O)[C@@H]3CCCN3C(=O)[C@@H](NC(=O)OC)C(C)C)cc2)cc1 | 
0.9 pM | 0.4 pM | 11 pM | 88 pM | COC(=O)N[C@H](C(=O)N1CCC[C@H]1C(=O)Nc1ccc([C@@H]2CC[C@@H](c3ccc(NC(=O)[C@@H]4CCCN4C(=O)[C@@H](NC(=O)OC)C(C)C)cc3)N2c2cc(F)c(N3CC[Si](C)(C)CC3)c(F)c2)cc1)C(C)C | 
0.8 pM | 0.4 pM | 8.8 pM | 182 pM | COC(=O)N[C@H](C(=O)N1CCC[C@H]1C(=O)Nc1ccc([C@@H]2CC[C@@H](c3ccc(NC(=O)[C@@H]4CCCN4C(=O)[C@@H](NC(=O)OC)C(C)C)cc3)N2c2ccc(N3CC[Si](C)(C)CC3)c(F)c2)cc1)C(C)C | 
7.9 pM | 1.4 pM | 3 pM | 80 pM | COC(=O)N[C@H](C(=O)N1CCC[C@H]1C(=O)Nc1ccc([C@@H]2CC[C@@H](c3ccc(NC(=O)[C@@H]4CCCN4C(=O)[C@@H](NC(=O)OC)[C@@H](C)OC)cc3)N2c2ccc([Si](C)(C)C(C)(C)C)cc2)cc1)[C@@H](C)OC | Ratio EC50 (Hepatitis C virus [5]): 10
0.9 pM | 0.4 pM | 37 pM | 463 pM | COC(=O)N[C@H](C(=O)N1CCC[C@H]1C(=O)Nc1ccc([C@H]2CC[C@H](c3ccc(NC(=O)[C@@H]4CCCN4C(=O)[C@@H](NC(=O)OC)C(C)C)cc3)N2c2cc(F)c(N3CC[Si](C)(C)CC3)c(F)c2)cc1)C(C)C | 
2.3 pM | 1 pM | 2 pM | 121 pM | CC[Si](CC)(CC)c1ccc(N2[C@H](c3ccc(NC(=O)[C@@H]4CCCN4C(=O)[C@@H](NC(=O)OC)[C@@H](C)OC)cc3)CC[C@H]2c2ccc(NC(=O)[C@@H]3CCCN3C(=O)[C@@H](NC(=O)OC)[C@@H](C)OC)cc2)cc1 | Ratio EC50 (Hepatitis C virus [5]): 7
 |  |  |  | COC(=O)N[C@H](C(=O)N1CCC[C@H]1c1nc2cc([C@@H]3CC[C@@H](c4cc5nc([C@@H]6CCCN6C(=O)[C@@H](NC(=O)OC)[C@@H](C)OC)[nH]c5cc4F)N3c3cc(F)c(N4CCC(c5ccc(F)cc5)CC4)c(F)c3)c(F)cc2[nH]1)[C@@H](C)OC | concentration at 0.5 h [6]: 414 ng/mL; concentration at 3 h [7]: 1540 ng/mL; concentration at 24 h [8]: 718 ng/mL; concentration at 0.5 h [9]: 103 ng/mL; concentration at 3 h [10]: 96.4 ng/mL; concentration at 8 h [11]: 30.1 ng/mL; concentration at 0.5 h [12]: 94 ng/g; concentration at 3 h [13]: 193 ng/g; concentration at 24 h [14]: 69.6 ng/g; concentration at 0.5 h [15]: 155 ng/g; concentration at 3 h [16]: 102 ng/g; concentration at 8 h [17]: 18.9 ng/g; Kp at 0.5 h [18]: 0.43; Kp at 3 h [19]: 0.39; Kp at 24 h [20]: 0.11; Kp at 0.5 h [21]: 1.5; Kp at 3 h [22]: 1.1; Kp at 8 h [23]: 0.63
0.8 pM | 0.5 pM | 51 pM | 831 pM | COC(=O)N[C@H](C(=O)N1CCC[C@H]1C(=O)Nc1ccc([C@H]2CC[C@H](c3ccc(NC(=O)[C@@H]4CCCN4C(=O)[C@@H](NC(=O)OC)C(C)C)cc3)N2c2ccc(N3CC[Si](C)(C)CC3)c(F)c2)cc1)C(C)C | 
12 pM | 1.6 pM | 7 pM | 247 pM | COC(=O)N[C@H](C(=O)N1CCC[C@H]1C(=O)Nc1ccc([C@@H]2CC[C@@H](c3ccc(NC(=O)[C@@H]4CCCN4C(=O)[C@@H](NC(=O)OC)[C@@H](C)OC)cc3)N2c2ccc([Si](C)(C)C)cc2)cc1)[C@@H](C)OC | 
 |  |  |  | COC(=O)N[C@H](C(=O)N1CCC[C@H]1C(=O)Nc1ccc([C@@H]2CC[C@@H](c3ccc(NC(=O)[C@@H]4CCCN4C(=O)[C@@H](NC(=O)OC)C(C)C)cc3)N2c2ccc(C(C)(C)C)cc2)cc1)C(C)C [OMBITASVIR] | remaining at 1 h, 1 µM [24]: 63.5%; remaining at 1 h, 1 µM [25]: 73.5%; remaining at 1 h, 1 µM [26]: 82.5%

Compound | EC50 (Hepatitis C virus [1]) | EC50 (Hepatitis C virus [2]) | EC50 (Hepatitis C virus [3]) | EC50 (Hepatitis C virus [4]) | further results
COC(=O)N[C@H](C(=O)N1CCC[C@H]1C(=O)Nc1ccc([C@@H]2CC[C@@H](c3ccc(NC(=O)[C@@H]4CCCN4C(=O)[C@@H](NC(=O)OC)[C@@H](C)OC)cc3)N2c2ccc(N3CC[Si](C)(C)CC3)c(F)c2)cc1)[C@@H](C)OC | 12 pM | 2.9 pM | 6 pM | 242 pM | 
COC(=O)N[C@H](C(=O)N1CCC[C@H]1C(=O)Nc1ccc([C@H]2CC[C@H](c3ccc(NC(=O)[C@@H]4CCCN4C(=O)[C@@H](NC(=O)OC)[C@@H](C)OC)cc3)N2c2ccc(N3CC[Si](C)(C)CC3)c(F)c2)cc1)[C@@H](C)OC | 65 pM | 16 pM | 14 pM | 454 pM | 
COC(=O)N[C@H](C(=O)N1CCC[C@H]1C(=O)Nc1ccc([C@H]2CC[C@H](c3ccc(NC(=O)[C@@H]4CCCN4C(=O)[C@@H](NC(=O)OC)[C@@H](C)OC)cc3)N2c2cc(F)c(N3CC[Si](C)(C)CC3)c(F)c2)cc1)[C@@H](C)OC | 12 pM | 1.7 pM | 4.8 pM | 114 pM | 
